Source: ChEMBL document CHEMBL2086245, “Micelles catalyzed chemo- and regio-selective one pot and one step synthesis of 2,3,5,6-tetrakis(alkyl and arylsulfanyl)-1,4-benzoquinones and 2,5-diaminosubstituted-1,4-benzoquinones "In-Water" and their biological evaluation as antibacterial and antifungal agents” (Eur J Med Chem, 2012)
Converted amounts (≈) assume the structure as drawn.

Key:
Format in all cases: functional
Sporothrix schenckii = test: Antifungal activity against Sporothrix schenckii after 72 hrs by broth microdilution method
In short: (§1)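 NCCLS broth microdilution in MOPS-buffered RPMI 1640, 96-well plates. Inoculum 1-5 × 10^3 cells/mL, moist chamber, 35 °C. Absorbance at 492 nm read at 48 h (C. albicans, C. parapsilosis), 72 h (C. neoformans, S. schenckii, A. fumigatus) or 96 h (T. mentagrophytes). MIC defined as 90% growth inhibition versus growth control.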

Aspergillus fumigatus = test: Antifungal activity against Aspergillus fumigatus after 72 hrs by broth microdilution method; in short: as §1
Candida albicans = test: Antifungal activity against Candida albicans after 48 hrs by broth microdilution method; in short: as §1
[1] = test system: Trichophyton mentagrophytes; test: Antifungal activity against Trichophyton mentagrophytes after 96 hrs by broth microdilution method; in short: as §1
Cryptococcus neoformans = test: Antifungal activity against Cryptococcus neoformans after 72 hrs by broth microdilution method; in short: as §1
Candida parapsilosis = test: Antifungal activity against Candida parapsilosis ATCC 22019 after 48 hrs by broth microdilution method; conditions: Lodderomyces parapsilosis, ATCC 22019, 48 h; in short: as §1
Escherichia coli = test: Antibacterial activity against Escherichia coli ATCC 9637 after 24 hrs by broth microdilution method
In short: (§2)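 NCCLS broth microdilution in Mueller-Hinton broth, 96-well plates. Initial inoculum 1-5 × 10^3 cells/mL. Incubated in a moist chamber at 35 °C for 24 h, then absorbance read at 492 nm. MIC taken as the concentration giving 90% growth inhibition relative to the growth control.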

Staphylococcus aureus = test: Antibacterial activity against Staphylococcus aureus ATCC 25923 after 24 hrs by broth microdilution method; in short: as §2
Klebsiella pneumoniae = test: Antibacterial activity against Klebsiella pneumoniae ATCC 27736 after 24 hrs by broth microdilution method; in short: as §2
Pseudomonas aeruginosa = test: Antibacterial activity against Pseudomonas aeruginosa ATCC BAA-427 after 24 hrs by broth microdilution method; in short: as §2

Molecule	MIC (Sporothrix schenckii) [mg/L]	MIC (Aspergillus fumigatus) [mg/L]	MIC (Candida albicans) [mg/L]	MIC [1] [mg/L]	MIC (Cryptococcus neoformans) [mg/L]	MIC (Candida parapsilosis) [mg/L]	MIC (Escherichia coli; ATCC 9637, 24 h) [mg/L]	MIC (Staphylococcus aureus; ATCC 25923, 24 h) [mg/L]	MIC (Klebsiella pneumoniae; ATCC 27736, 24 h) [mg/L]	MIC (Pseudomonas aeruginosa; ATCC BAA-427, 24 h) [mg/L]	MIC (Escherichia coli) [mg/L]	MIC (Staphylococcus aureus) [mg/L]	MIC (Klebsiella pneumoniae) [mg/L]	MIC (Pseudomonas aeruginosa) [mg/L]
Nc1nc(=O)[nH]cc1F [FLUCYTOSINE]	> 32	> 32	0.25 (≈ 1.94 µM)	> 32	0.13 (≈ 1.01 µM)	0.13 (≈ 1.01 µM)	–	–	–	–	–	–	–	–
Cc1ccc(SC2=C(Cl)C(=O)C(Sc3ccc(C)cc3)=C(Cl)C2=O)cc1	50 (≈ 119 µM)	> 50	25 (≈ 59.3 µM)	50 (≈ 119 µM)	25 (≈ 59.3 µM)	25 (≈ 59.3 µM)	> 50	50 (≈ 119 µM)	> 50	> 50	–	–	–	–
CCOC(=O)CC(SC1=C(SC(CC(=O)OCC)C(=O)OCC)C(=O)C(SC(CC(=O)OCC)C(=O)OCC)=C(SC(CC(=O)OCC)C(=O)OCC)C1=O)C(=O)OCC (stereo unspecified)	> 50	> 50	25 (≈ 27 µM)	50 (≈ 54 µM)	50 (≈ 54 µM)	25 (≈ 27 µM)	> 50	> 50	> 50	> 50	–	–	–	–
Cc1ccc(SC2=C(O)C(=O)C(Sc3ccc(C)cc3)=C(Sc3ccc(C)cc3)C2=O)cc1	> 50	> 50	12.5 (≈ 25.5 µM)	50 (≈ 102 µM)	25 (≈ 51 µM)	25 (≈ 51 µM)	> 50	> 50	> 50	> 50	–	–	–	–
GENTAMICIN	–	–	–	–	–	–	–	–	–	–	1.56	1.56	1.56	0.39
O=C1C(Cl)=C(N2CCCC2)C(=O)C(Cl)=C1N1CCCC1	> 50	> 50	25 (≈ 79.3 µM)	50 (≈ 159 µM)	25 (≈ 79.3 µM)	50 (≈ 159 µM)	> 50	> 50	> 50	> 50	–	–	–	–
CCOC(=O)CSC1=C(SCC(=O)OCC)C(=O)C(SCC(=O)OCC)=C(SCC(=O)OCC)C1=O	> 50	> 50	25 (≈ 43 µM)	50 (≈ 86.1 µM)	50 (≈ 86.1 µM)	25 (≈ 43 µM)	> 50	50 (≈ 86.1 µM)	> 50	> 50	–	–	–	–
O=C1C(O)=C(Sc2cccc3ccccc23)C(=O)C(Sc2cccc3ccccc23)=C1Sc1cccc2ccccc12	> 50	> 50	25 (≈ 41.8 µM)	50 (≈ 83.5 µM)	25 (≈ 41.8 µM)	25 (≈ 41.8 µM)	> 50	> 50	> 50	> 50	–	–	–	–
Cc1ccc(SC2=C(Sc3ccc(C)cc3)C(=O)C(Sc3ccc(C)cc3)=C(Sc3ccc(C)cc3)C2=O)cc1	50 (≈ 83.8 µM)	> 50	25 (≈ 41.9 µM)	> 50	> 50	25 (≈ 41.9 µM)	> 50	> 50	> 50	> 50	–	–	–	–
O=C1C(Cl)=C(Sc2cccc3ccccc23)C(=O)C(Sc2cccc3ccccc23)=C1Sc1cccc2ccccc12	50 (≈ 81 µM)	> 50	25 (≈ 40.5 µM)	50 (≈ 81 µM)	25 (≈ 40.5 µM)	12.5 (≈ 20.3 µM)	> 50	12.5 (≈ 20.3 µM)	> 50	> 50	–	–	–	–
Clc1ccccc1C(c1ccccc1)(c1ccccc1)n1ccnc1 [CLOTRIMAZOLE]	4 (≈ 11.6 µM)	8 (≈ 23.2 µM)	0.25 (≈ 0.725 µM)	2 (≈ 5.8 µM)	0.25 (≈ 0.725 µM)	1 (≈ 2.9 µM)	–	–	–	–	–	–	–	–
